Screening results: PubChem, several laboratories
This is a sample that favours compounds with a hit; in the whole collection about 3.2% have one here.
SF-1 act: activators of human SF-1, primary screen, cell-based, CHO-K1, Gal4-SF-1 LBD, luciferase luminescence | AID 522, 2006 | actives 1.9% (n = 65,000) | activation, % at 10 µM | CHO-K1 Gal4-SF-1 LBD luciferase reporter; % increase over DMSO SF-1-specific signal | Steroidogenic factor 1 (Homo sapiens), Q13285;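 active = activation above the mean activation of all tested compounds plus 3 SD, cut at about 50% in these data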
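Test system: CHO-K1 cells co-transfected with Gal4 DBD–human SF-1 LBD, 5xGal4 luciferase reporter. Quantity: 4,000 cells per well. Compound: 10 µM only. Incubation: compound added 1 h post-seeding, 20 h exposure at 37 °C, 5% CO2. Detection: SteadyLite luciferase luminescence. Replication: one test per compound.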
Ec RNAP inh: E. coli RNAP inhibitors, biochemical; DNA-directed RNA polymerase subunit beta (Escherichia coli (strain K12)), P0A8V2; E. coli RNA polymerase, fluorescence transcription assay; inhibition, %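 (tested at 10 µM)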; actives 0.2% (n = 62,000); AID 559, 2006; in the data active = inhibition above about 20%;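 also: 0% = enzyme without compound and 100% = no enzyme blank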
BAP1 block: inhibitors of BAP1 deubiquitinase, primary screen, biochemical, Ub-AMC fluorescence, kinetic. actives 0.48% (n = 72,000). recombinant BAP1, Ub-AMC hydrolysis fluorescence kinetic; hits give low values. AID 436, 2006. activity remaining (% of control), % at 20 µM. Ubiquitin carboxyl-terminal hydrolase BAP1 (Homo sapiens), Q92560;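 active = activity remaining at or below 50% of control, provided the compound also passes the data quality filters; inactive = the rest, including low values that fail the filters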;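 also: 100% = DMSO wells rate and 0% = substrate alone blank rate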
RORA act: activators of orphan receptor RORA, primary screen, cell-based, luminescence; actives 1.5% (n = 65,000); CHO-K1 Gal4-RORA LBD luciferase reporter; percent increase over mock-subtracted basal signal; activation, % at 10 µM; Nuclear receptor ROR-alpha (Homo sapiens), P35398;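 active = activation above the mean of all tested compounds plus 3 SD, cut at about 49% in these data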;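 also: 0% = DMSO-treated RORA cells and 100% = added signal equal to DMSO minus mock-transfected cells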
Target sequence (P35398 whole entry, looked up, the tested form may be a part): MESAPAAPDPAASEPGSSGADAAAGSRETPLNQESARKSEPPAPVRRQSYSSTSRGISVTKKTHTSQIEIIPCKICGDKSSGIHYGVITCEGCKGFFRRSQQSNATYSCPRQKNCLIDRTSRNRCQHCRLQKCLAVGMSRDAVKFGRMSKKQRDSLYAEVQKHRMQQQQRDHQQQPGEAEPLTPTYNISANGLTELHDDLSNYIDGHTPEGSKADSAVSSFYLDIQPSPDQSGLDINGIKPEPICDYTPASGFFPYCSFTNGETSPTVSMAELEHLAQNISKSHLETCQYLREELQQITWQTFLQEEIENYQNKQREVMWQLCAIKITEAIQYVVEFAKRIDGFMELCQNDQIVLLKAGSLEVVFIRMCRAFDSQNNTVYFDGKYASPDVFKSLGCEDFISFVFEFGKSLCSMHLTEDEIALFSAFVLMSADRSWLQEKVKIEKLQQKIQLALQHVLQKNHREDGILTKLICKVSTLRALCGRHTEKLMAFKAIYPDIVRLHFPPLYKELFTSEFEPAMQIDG
JNK3 inh: JNK3 kinase activity inhibitors, primary screen, biochemical, human, purified enzyme; AID 746, 2007; inhibition, % at 8 µM; actives 0.61% (n = 60,000); HTS; in the data active = inhibition above about 17%;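 also: 0% = DMSO and 100% = reference inhibitor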
* marks the source's active call; other numbers are inactive results; x = not tested or not shown.

SMILES	SF-1 act	Ec RNAP inh	BAP1 block	RORA act	JNK3 inh
Cc1ccc(Nc2nc(N)nc(CN3CCN(C)CC3)n2)cc1	8	21*	102	-3	-2
O=C(Nc1cccc(Br)c1)c1ccn[nH]1	31	6	96	54*	11
C=CCNc1oc(-c2cccc3ccccc23)nc1C#N	5	-8	224	21	1
COc1ccc(C(=O)NCCn2ccc3ccccc32)cc1	58*	11	104	57*	-4
CCOC(=O)CSc1nc(N)c(C(=O)Nc2ccc(N(C)C)cc2)s1	-6	13	57	-29	-8
Clc1ccccc1OCc1nnc(-c2ccccc2Br)o1	94*	8	x	83*	3
CC1CN(C2CCN(S(=O)(=O)c3ccccc3)CC2)CC(C)O1 (stereo not drawn)	-6	22*	107	-20	3
O=C(Nc1ccccc1)N(O)c1ccc(Cl)cc1	58*	4	94	46	-1
CCOc1ccccc1NC1c2ccccc2C(=O)N1c1ccc(C)cn1 (stereo not drawn)	13	3	96	63*	-9
Cc1cc(C(=O)CSc2nnnn2C)c(C)n1-c1cccc(F)c1	53*	0	93	16	-3
O=C(Nc1ccccc1)c1cnc2n(c1=O)CCS2	30	11	96	37	-1
O=C(CSCc1ccccc1)N1CCN(c2ccc(F)cc2)CC1	x	-3	x	x	x
Nn1c(Cc2cccc3ccccc23)nnc1SCC(=O)NC1CCS(=O)(=O)C1 (stereo not drawn)	-6	3	78	-22	-6
CCOC(=O)C1CCCN(c2c(NCCCN(C)c3ccccc3)c(=O)c2=O)C1 (stereo not drawn)	-10	3	96	-7	-2
COc1nc(C)ccc1-c1noc(-c2ccncc2)n1	64*	0	86	31	4
COc1ccc(N(CC(=O)N2CCc3ccccc32)S(=O)(=O)c2c(C)noc2C)cc1	-9	2	x	11	-7
O=C(Cc1ccccc1)Nc1ccc(CN2CCOCC2)cc1	41	3	105	56*	1
CCCN1C(=O)/C(=C2\SC(N3CCCCC3)=NC2=O)c2ccccc21	81*	5	103	65*	-2
O=C(O)c1cccc(N2C(=O)C3CC=C(Cl)CC3C2=O)c1 (stereo not drawn)	-23	-1	99	-7	-6
CCCn1c2c(c(O)c(C(=O)Nc3ccccn3)c1=O)CCCC2	-1	x	106	-22	4
Nc1c(C(=O)c2ccccc2)oc2ccc(Br)cc12	140*	4	71	53*	11
CC(C)c1cc(C(=O)Nc2cccnc2)no1	30	7	117	61*	-6
CCOc1cccc(NC(=O)C2CCCN(S(=O)(=O)c3ccc(-n4cnnn4)cc3)C2)c1 (stereo not drawn)	19	4	134	-3	21*
CCCC(N)CCCCCC(=O)O (stereo not drawn)	-15	12	98	-21	3
O=C(OCc1csc(-c2ccccc2)n1)c1cccs1	43	1	81	31	4
SMILES	SF-1 act	Ec RNAP inh	BAP1 block	RORA act	JNK3 inh
O=C(O)CSc1ccccn1	2	0	104	37	-7
CCOc1ccc(-c2nc(-c3ccccc3)no2)cc1OCC	84*	4	94	49*	-1
c1ccc(CSCc2cn3ccsc3n2)cc1	54*	9	121	58*	3
O=C(Nc1cccc2ccccc12)c1cnccn1	63*	10	86	15	2
Cc1ccc(C2CCN(C(=O)Nc3ccccc3)C2)cc1 (stereo not drawn)	58*	-7	92	92*	2
COc1ccc2nc(NC(=O)CSc3nnc(-c4ccoc4C)n3C)sc2c1	-7	9	98	107*	7
O=C(NCCc1ccc(Cl)cc1)c1cnc2n(c1=O)CCS2	34	6	94	35	1
O=c1c(-c2ccccc2)n[nH]c2ccccc12	75*	8	76	31	2
COc1ccc(N2Cc3cccc(C(=O)O)c3C2=O)cc1	0	2	86	-4	2
Cc1ccccc1NC(=O)c1c(NC(=O)c2cccc(Br)c2)sc2c1CCCC2	x	x	94	x	x
